For one experiment, the system named is A549. The experiment is described as follows: Cytotoxicity against human A549 cells assessed as reduction in cell viability after 48 hrs by MTT assay. The following applies: A549, 48 h. In kind it is functional, cell-based. Summed up:
(§1)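 MCF-7, HeLa and A549 cells seeded at 3.5 × 10^3 per well in medium with 10% FBS and left overnight. Medium then replaced with fresh medium holding a range of compound concentrations for 48 h. MTT (5 mg/mL) added, 4 h at 37 °C. Formazan dissolved in DMSO, absorbance read at 570 nm. Triplicate wells per dose; IC50 derived.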
Background: Tetrazolium dyes change colour on reduction, which living cells bring about.

For another experiment, the system named is HeLa. Put plainly: Cytotoxicity against human HeLa cells assessed as reduction in cell viability after 48 hrs by MTT assay. The experiment is classed as functional, cell-based. Summed up: as §1
The test system of the next experiment is MCF7. The experiment is described as follows: Cytotoxicity against human MCF7 cells assessed as reduction in cell viability after 48 hrs by MTT assay. The experiment is classed as functional, cell-based. The following applies: MCF7, 48 h. Summed up:
as §1

Experiment [1] deals with T1, DNA topoisomerase 1 (Homo sapiens) (UniProt P11387).
T1 sequence (whole entry): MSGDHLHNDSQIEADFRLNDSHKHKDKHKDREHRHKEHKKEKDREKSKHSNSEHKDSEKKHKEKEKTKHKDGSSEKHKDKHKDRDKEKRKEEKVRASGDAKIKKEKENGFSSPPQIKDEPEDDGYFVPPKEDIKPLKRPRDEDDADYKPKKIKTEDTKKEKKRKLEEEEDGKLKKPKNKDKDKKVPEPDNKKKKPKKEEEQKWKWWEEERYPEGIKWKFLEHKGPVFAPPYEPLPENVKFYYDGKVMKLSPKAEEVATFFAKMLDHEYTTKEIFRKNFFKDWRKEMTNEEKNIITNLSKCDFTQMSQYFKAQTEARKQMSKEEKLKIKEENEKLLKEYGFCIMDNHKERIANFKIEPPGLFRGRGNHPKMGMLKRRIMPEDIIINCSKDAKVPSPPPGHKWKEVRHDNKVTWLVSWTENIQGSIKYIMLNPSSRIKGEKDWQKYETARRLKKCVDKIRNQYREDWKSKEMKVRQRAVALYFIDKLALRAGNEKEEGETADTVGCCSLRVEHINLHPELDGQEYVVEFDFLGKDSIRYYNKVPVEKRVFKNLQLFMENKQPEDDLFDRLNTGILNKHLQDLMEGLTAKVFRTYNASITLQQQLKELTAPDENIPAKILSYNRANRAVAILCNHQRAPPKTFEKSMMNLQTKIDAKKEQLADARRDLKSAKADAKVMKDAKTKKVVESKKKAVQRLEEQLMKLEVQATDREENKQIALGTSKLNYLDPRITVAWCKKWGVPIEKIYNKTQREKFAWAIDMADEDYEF
Put plainly: Inhibition of recombinant human topoisomerase-1 assessed as DNA insertion by measuring drug-DNA-enzyme ternary complex formation up to 100 uM using supercoiled pBR322 DNA substrate after 30 mins by ethidium bromide staining based agarose gel electrophoresis. Summed up: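 Supercoiled pBR322 DNA (0.1 µg) in Topo I buffer (50 mM Tris-HCl pH 7.5, 10 mM MgCl2, 50 mM KCl, 0.1 mM EDTA, 0.5 mM DTT, BSA) pre-incubated with compound 10 min at 25 °C. Excess Topo I (4 units) then added, 30 min at 37 °C. Read-out: 1% agarose/TAE electrophoresis, EB staining, UV imaging. Ethidium bromide positive control; camptothecin negative control.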

Experiment [2] concerns the target T1, DNA topoisomerase 1 (Homo sapiens). Put plainly: Inhibition of recombinant human topoisomerase-1 assessed as reduction in relaxation of supercoiled pBR322 DNA substrate at 100 uM after 30 mins by ethidium bromide staining based agarose gel electrophoresis relative to control. Summed up: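 pBR322 DNA (0.1 µg) and recombinant human Topo I (0.2 units) incubated ± compound 30 min at 37 °C in supplier's Topo I buffer; compounds from DMSO stocks. Stopped with bromophenol blue/xylene cyanol/glycerol dye. Read-out: 1% agarose in 1× TAE, 100 V for 30 min, EB stain (0.5 µg/mL). Percent inhibition from gray-scale band analysis; camptothecin positive control.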

Experiment [3] has the same target. The experiment is described as follows: Inhibition of recombinant human topoisomerase-1 assessed as DNA insertion by measuring drug-DNA-enzyme ternary complex formation up to 25 uM using supercoiled pBR322 DNA substrate after 30 mins by ethidium bromide staining based agarose gel electrophoresis. Summed up:
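Supercoiled pBR322 DNA (0.1 µg) preincubated with compound 10 min at 25 °C, then excess Topo I (4 units) added, 30 min at 37 °C in 20 µL Tris-HCl pH 7.5 buffer with MgCl2, KCl, EDTA, DTT, BSA. Run on 1% agarose in TAE 40 min, EB post-stained, UV-imaged. Unwinding read as supercoiled retained versus relaxed.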

Experiment [4] has the same target. Put plainly: Poison activity at recombinant human topoisomerase-1 assessed as stabilization of DNA-enzyme cleavage complex by measuring increase in linear DNA using supercoiled pBR322 DNA substrate after 30 mins by ethidium bromide staining based agarose gel electrophoresis.
For experiment [5] the target is unchanged. Put plainly: Inhibition of recombinant human topoisomerase-1 assessed as interference in DNA binding to enzyme by measuring reduction in enzyme-DNA complex using supercoiled pBR322 DNA substrate preincubated for 20 mins followed by substrate addition measured after 3 mins by electrophoretic mobility shift assay. (A gel shift assay detects complexes by their altered migration in electrophoresis.)

Activity calls are given as the source filed them. The rule behind the calls is not given here.

Consider `CC[C@@]1(O)C(=O)OCc2c1cc1n(c2=O)Cc2cc3ccccc3nc2-1` [CAMPTOTHECIN], for which the IC50 with A549 worked out at 0.24 µM; with HeLa it was 60 µM; with MCF7 it was 71.3 µM.

In the case of `C=C1OC(=O)C=C1Cc1ccc(NC(=O)/C=C/c2ccccc2)cc1`, the 50% inhibitory concentration (IC50) in the experiment with A549 turned out to be 14.8 µM; with HeLa, 7.34 µM; in the experiment on MCF7, 9.49 µM. Further, in experiment [1], the inhibition result is “inactive”. For the same compound, the inhibition in experiment [2] was 48.6%.

On to `O=C(/C=C/c1ccccc1F)Nc1ccc(CC2=CC(=O)OC2)cc1`, for which the IC50 in the experiment on A549 was 40 µM; in the experiment with HeLa, 45.8 µM; with MCF7 it was > 50 µM. Also, the inhibition in experiment [2] stood at 11.7%.

On to `O=C(/C=C/c1ccc(F)cc1)Nc1ccc(CC2=CC(=O)OC2)cc1`, for which the concentration for half-maximal inhibition (IC50) in the experiment with A549 is 41.8 µM; in the experiment on HeLa, > 50 µM; in the experiment with MCF7 it was 47.9 µM. In addition, the inhibition in experiment [2] amounted to 12.1%.

Take `C=C1OC(=O)C=C1Cc1ccc(NC(=O)Cc2cccc(C(F)(F)F)c2)cc1`: the IC50 in the experiment on A549 amounted to 6.69 µM; in the experiment with HeLa, 8.63 µM; in the experiment on MCF7 it was 6.15 µM. Besides, the inhibition result in experiment [1] was “inactive”. The inhibition in experiment [2] stood at 41.9%.

As to `C=C1OC(=O)C=C1Cc1ccc(NC(=O)Cc2ccccc2Cl)cc1`, the IC50 is 48.8 µM in the experiment on A549, 42.6 µM with HeLa and 40.9 µM in the experiment with MCF7. Besides, in experiment [1], the inhibition entry was “inactive”. For the same compound, the inhibition in experiment [2] came out at 21.3%.

Consider `C=C1OC(=O)C=C1Cc1ccc(NC(=O)Cc2ccc(Cl)cc2)cc1`, for which the concentration for half-maximal inhibition (IC50) was 37.6 µM with A549, 35.5 µM with HeLa and 37.4 µM in the experiment on MCF7. The inhibition entry in experiment [1] is “inactive”. The inhibition in experiment [2] worked out at 30.3%.

As for `C=C1OC(=O)C=C1Cc1ccc(NC(=O)Cc2ccccc2C(F)(F)F)cc1`, the IC50 with A549 came to 37.5 µM; in the experiment with HeLa, 37.5 µM; in the experiment on MCF7, 48.7 µM. Besides, the inhibition result in experiment [1] is “inactive”. Moreover, the inhibition in experiment [2] amounted to 32.3%.

On to `O=C(Cc1ccc(C(F)(F)F)cc1)Nc1ccc(CC2=CC(=O)OC2)cc1`, for which the values for the IC50 in the experiment with A549, in the experiment on HeLa and in the experiment on MCF7 were 45.8 µM, 48.8 µM and 46.4 µM, respectively. The inhibition in experiment [2] amounted to 11%.

Take `C=C1OC(=O)C=C1Cc1ccc(NC(=O)Cc2ccccc2)cc1`: the concentration for half-maximal inhibition (IC50) in the experiment on A549 is 39 µM; in the experiment with HeLa it was > 50 µM; in the experiment on MCF7, > 50 µM. In addition, in experiment [1], the inhibition entry was “inactive”. Also, the inhibition in experiment [2] came out at 28.5%.

For `CC[n+]1c(-c2ccccc2)c2cc(N)ccc2c2ccc(N)cc21`, the inhibition result in experiment [3] is “Active”.

As to `Cc1ccc(CC(=O)Nc2ccc(CC3=CC(=O)OC3)cc2)cc1`, the IC50 in the experiment with A549 was 41.4 µM; in the experiment on HeLa it was > 50 µM; in the experiment with MCF7 it was 49.2 µM. The inhibition in experiment [2] came to 19.4%.

On to `O=C(/C=C/c1cccc(F)c1)Nc1ccc(CC2=CC(=O)OC2)cc1`, for which the half-inhibitory concentration (IC50) was > 50 µM in the experiment with A549, 49 µM in the experiment on HeLa and 39 µM in the experiment with MCF7. Further, the inhibition in experiment [2] was 13.1%.

As to `C=C1OC(=O)C=C1Cc1ccc(NC(=O)Cc2ccc(C)cc2)cc1`, the results for the IC50 in the experiment with A549, in the experiment with HeLa and with MCF7 were 7.79 µM, 7.12 µM and 3.94 µM, respectively. For the same compound, in experiment [1], the inhibition result was “inactive”. Also, in experiment [2], the inhibition worked out at 47.9%.

For the compound `C=C1OC(=O)C=C1Cc1ccc(NC(=O)/C=C/c2cccc(F)c2)cc1`, the 50% inhibitory concentration (IC50) in the experiment with A549 was found to be 35.2 µM; in the experiment on HeLa, 30.2 µM; with MCF7, 39 µM. The inhibition result in experiment [1] is “inactive”. Also, the inhibition in experiment [2] was found to be 34.5%.

Turning to `C=C1OC(=O)C=C1Cc1ccc(NC(=O)Cc2ccc(F)cc2)cc1`, the IC50 stood at 22.8 µM in the experiment on A549, 16.2 µM with HeLa and 16 µM in the experiment with MCF7. Besides, in experiment [1], the inhibition entry is “inactive”. Also, the inhibition in experiment [2] was found to be 43.3%.

In the case of `C=C1OC(=O)C=C1Cc1ccc(NC(=O)Cc2cccc(Cl)c2)cc1`, the half-inhibitory concentration (IC50) with A549 turned out to be 41 µM; in the experiment with HeLa it was 45.8 µM; in the experiment on MCF7, 42.9 µM. For the same compound, the inhibition result in experiment [1] is “inactive”. The inhibition in experiment [2] amounted to 22.5%.

`C=C1OC(=O)C=C1Cc1ccc(NC(=O)/C=C/c2ccc(F)cc2)cc1`: the half-inhibitory concentration (IC50) is 3.46 µM with A549, 2.77 µM in the experiment with HeLa and 4.43 µM with MCF7. Also, the inhibition entry in experiment [1] was “inactive”. The Activity entry in experiment [4] is “Dose-dependent effect”. Moreover, the inhibition entry in experiment [5] is “Dose-dependent effect”; in experiment [2], 94%.

As to `O=C(Cc1ccccc1C(F)(F)F)Nc1ccc(CC2=CC(=O)OC2)cc1`, the IC50 was found to be 48.9 µM with A549, 44.6 µM with HeLa and 43.8 µM in the experiment with MCF7. Further, in experiment [2], the inhibition was 20.3%.

As for `C=C1OC(=O)C=C1Cc1ccc(NC(=O)c2ccccc2)cc1`, the values for the IC50 with A549, in the experiment on HeLa and with MCF7 were 49.8 µM, 48.3 µM and > 50 µM, respectively. The inhibition result in experiment [1] is “inactive”. In addition, in experiment [2], the inhibition was 28.7%.

Consider `O=C(Cc1cccc(C(F)(F)F)c1)Nc1ccc(CC2=CC(=O)OC2)cc1`, for which the IC50 in the experiment with A549 is > 50 µM; in the experiment on HeLa it was 44 µM; in the experiment with MCF7, 40.1 µM. Besides, the inhibition in experiment [2] was 12.3%.

For `C=C1OC(=O)C=C1Cc1ccc(NC(=O)/C=C/c2ccccc2F)cc1`, the figures for the IC50 with A549, in the experiment on HeLa and in the experiment with MCF7 were 7.41 µM, 6.93 µM and 13.8 µM, respectively. In addition, the inhibition result in experiment [1] is “inactive”. Also, the inhibition in experiment [2] is 44.6%.

Regarding `C=C1OC(=O)C=C1Cc1ccc(NC(=O)Cc2ccccc2F)cc1`, the concentration for half-maximal inhibition (IC50) in the experiment with A549 is 32 µM; with HeLa, 40.5 µM; in the experiment with MCF7 it was 48.3 µM. For the same compound, the inhibition result in experiment [1] is “inactive”. In experiment [2], the inhibition is 32.8%.

As to `C=C1OC(=O)C=C1Cc1ccc(NC(=O)Cc2ccc(C(F)(F)F)cc2)cc1`, the IC50 in the experiment on A549 stood at 42.9 µM; in the experiment on HeLa it was 39.7 µM; with MCF7 it was 39.8 µM. The inhibition entry in experiment [1] was “inactive”. Besides, in experiment [2], the inhibition came out at 34.9%.

Broadly, the IC50 is the concentration needed to halve the response being measured. In general, inhibition refers to the relative decrease from the control value, in per cent.

For the origin of these results see ChEMBL document CHEMBL3994612, “Novel 4-(4-substituted amidobenzyl)furan-2(5H)-one derivatives as topoisomerase I inhibitors” (Eur J Med Chem, 2017).
